Activity calls are given as the source filed them. The rule behind the calls is not given here.
Experiments:
[1] = target: T1, Protein cereblon/Induced myeloid leukemia cell differentiation protein Mcl-1 (Homo sapiens) (UniProt Q07820+Q96SW2); test: Protac activity at Cereblon/MCL1 long isoform in wild type human OPM2 cells assessed as protein abundance at 50 nM after 48 hrs by immunoblot analysis relative to control; format: cell-based
Outline: (§1)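 OPM2 multiple myeloma cells, wild type or CRBN-knockout, were treated for 48 h with degrader or DMSO vehicle. MCL1 long and short isoforms were detected by immunoblot and levels compared with DMSO controls.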

[2] = target: T1, Protein cereblon/Induced myeloid leukemia cell differentiation protein Mcl-1 (Homo sapiens); test: Protac activity at Cereblon/MCL1 long isoform in wild type human OPM2 cells assessed as MCL1 long isoform level at 300 nM pre-incubated for 72 hrs followed by cycloheximide addition and measured after 60 mins by immunoblot analysis (reference value: 84%); format: cell-based
Outline: (§2)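 Cycloheximide chase: cells were treated for 72 h with DMSO or degrader, with cycloheximide added for the final 30, 60 or 120 min. OPM2 and MM1.S cells were used, and wild-type OPM2 was compared with OPM2 CRBN-/- at 60 and 120 min. MCL1 was detected by immunoblot.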

[3] = target: T1, Protein cereblon/Induced myeloid leukemia cell differentiation protein Mcl-1 (Homo sapiens); test: Protac activity at Cereblon/MCL1 in human OPM2 cells at 500 nM after 3 hrs in presence of proteasome inhibitor bortezomib by immunoblot analysis; format: cell-based
Outline: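 OPM2 cells were treated for 3 h with DMSO, degrader and/or the proteasome inhibitor bortezomib, then immunoblotted for MCL1.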

[4] = target: T1, Protein cereblon/Induced myeloid leukemia cell differentiation protein Mcl-1 (Homo sapiens); test: Protac activity at Cereblon/MCL1 long isoform in human MM1S cells assessed as MCL1 long isoform level at 300 nM pre-incubated for 72 hrs followed by cycloheximide addition and measured after 60 mins by immunoblot analysis (reference value: 82%); format: cell-based; outline: as §2
[5] = target: T2, Induced myeloid leukemia cell differentiation protein Mcl-1 (Homo sapiens, UniProt Q07820); test: Induction of MCL1 long isoform degradation in CRBN-/- human OPM2 cells assessed as protein abundance at 100 nM after 48 hrs by immunoblot analysis relative to control; format: cell-based; outline: as §1
[6] = target: T1, Protein cereblon/Induced myeloid leukemia cell differentiation protein Mcl-1 (Homo sapiens); test: Protac activity at Cereblon/MCL1 long isoform in human OPM2 cells assessed as MCL1 long isoform abundance at 50 nM after 24 hrs by immunoblot analysis relative to control; format: cell-based
[7] = target: T1, Protein cereblon/Induced myeloid leukemia cell differentiation protein Mcl-1 (Homo sapiens); test: Protac activity at Cereblon/MCL1 short isoform in human OPM2 cells assessed as MCL1 short isoform abundance at 50 nM after 24 hrs by immunoblot analysis relative to control; format: cell-based
[8] = target: T1, Protein cereblon/Induced myeloid leukemia cell differentiation protein Mcl-1 (Homo sapiens); test: Protac activity at Cereblon/MCL1 short isoform in wild type human OPM2 cells assessed as MCL1 short isoform level at 300 nM pre-incubated for 72 hrs followed by cycloheximide addition and measured after 120 mins by immunoblot analysis (reference value: 14%); format: cell-based
Outline: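 OPM2 wild-type and OPM2 CRBN-/- cells were treated for 72 h with compound or DMSO, with cycloheximide present for the final 60 or 120 min. MCL1 was detected by immunoblot.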

[9] = target: T1, Protein cereblon/Induced myeloid leukemia cell differentiation protein Mcl-1 (Homo sapiens); test: Protac activity at Cereblon/MCL1 short isoform in human OPM2 cells assessed as MCL1 short isoform abundance at 100 nM after 24 hrs by immunoblot analysis relative to control; format: cell-based
[10] = target: T1, Protein cereblon/Induced myeloid leukemia cell differentiation protein Mcl-1 (Homo sapiens); test: Protac activity at Cereblon/MCL1 in human OPM2 cells assessed as protein abundance at 250 nM after 48 hrs by immunoblot analysis relative to control; format: cell-based; outline: as §1
[11] = target: T1, Protein cereblon/Induced myeloid leukemia cell differentiation protein Mcl-1 (Homo sapiens); test: Protac activity at Cereblon/MCL1 long isoform in human OPM2 cells assessed as MCL1 long isoform level at 300 nM pre-incubated for 72 hrs followed by cycloheximide addition and measured after 60 mins by immunoblot analysis (reference value: 84%); format: cell-based; outline: as §2
[12] = target: T1, Protein cereblon/Induced myeloid leukemia cell differentiation protein Mcl-1 (Homo sapiens); test: Protac activity at Cereblon/MCL1 long isoform in human OPM2 cells assessed as MCL1 long isoform abundance at 100 nM after 24 hrs by immunoblot analysis relative to control; format: cell-based
[13] = target: T1, Protein cereblon/Induced myeloid leukemia cell differentiation protein Mcl-1 (Homo sapiens); test: Protac activity at Cereblon/MCL1 short isoform in wild type human OPM2 cells assessed as MCL1 short isoform abundance at 250 nM after 48 hrs by immunoblot analysis relative to control; format: cell-based
Outline: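 OPM2 wild-type cells, run alongside the CRBN-/- line, were treated for 48 h with compound or DMSO. The MCL1 long and short isoforms were then measured by immunoblot against the DMSO control.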

[14] = target: T1, Protein cereblon/Induced myeloid leukemia cell differentiation protein Mcl-1 (Homo sapiens); test: Protac activity at Cereblon/MCL1 long isoform in wild type human OPM2 cells at 500 nM after 48 hrs by immunoblot analysis relative to control; format: cell-based; outline: as §1
[15] = target: T1, Protein cereblon/Induced myeloid leukemia cell differentiation protein Mcl-1 (Homo sapiens); test: Protac activity at Cereblon/MCL1 long isoform in human OPM2 cells assessed as MCL1 long isoform level at 300 nM pre-incubated for 72 hrs followed by cycloheximide addition and measured after 120 mins by immunoblot analysis (reference value: 58%); format: cell-based; outline: as §2
[16] = target: T1, Protein cereblon/Induced myeloid leukemia cell differentiation protein Mcl-1 (Homo sapiens); test: Protac activity at Cereblon/MCL1 long isoform in wild type human OPM2 cells at 100 nM after 48 hrs by immunoblot analysis relative to control; format: cell-based; outline: as §1
[17] = target: T1, Protein cereblon/Induced myeloid leukemia cell differentiation protein Mcl-1 (Homo sapiens); test: Protac activity at Cereblon/MCL1 long isoform in human OPM2 cells assessed as MCL1 long isoform abundance at 250 nM after 24 hrs by immunoblot analysis relative to control; format: cell-based
[18] = target: T1, Protein cereblon/Induced myeloid leukemia cell differentiation protein Mcl-1 (Homo sapiens); test: Protac activity at Cereblon/MCL1 short isoform in human OPM2 cells assessed as MCL1 short isoform abundance at 250 nM after 24 hrs by immunoblot analysis relative to control; format: cell-based
[19] = target: T1, Protein cereblon/Induced myeloid leukemia cell differentiation protein Mcl-1 (Homo sapiens); test: Protac activity at Cereblon/MCL1 short isoform in human OPM2 cells assessed as MCL1 short isoform level at 300 nM pre-incubated for 72 hrs followed by cycloheximide addition and measured after 60 mins by immunoblot analysis (reference value: 49%); format: cell-based
Outline: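 OPM2 or MM1.S cells were treated for 72 h with compound or DMSO. Cycloheximide was added for the final 30, 60 or 120 min. MCL1 was read by immunoblot and compared with DMSO-treated cells as a normal-turnover reference.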

[20] = target: T2, Induced myeloid leukemia cell differentiation protein Mcl-1; test: Induction of MCL1 long isoform degradation in CRBN-/- human OPM2 cells assessed as protein abundance at 300 nM pre-incubated for 72 hrs followed by cycloheximide addition and measured after 60 mins by immunoblot analysis (reference value: 79%); format: cell-based; outline: as §2
[21] = target: T1, Protein cereblon/Induced myeloid leukemia cell differentiation protein Mcl-1 (Homo sapiens); test: Protac activity at Cereblon/MCL1 short isoform in human OPM2 cells assessed as MCL1 short isoform abundance at 500 nM after 24 hrs by immunoblot analysis relative to control; format: cell-based
[22] = target: T2, Induced myeloid leukemia cell differentiation protein Mcl-1; test: Induction of MCL1 long isoform degradation in CRBN-/- human OPM2 cells assessed as protein abundance at 50 nM after 48 hrs by immunoblot analysis relative to control; format: cell-based; outline: as §1
[23] = target: T2, Induced myeloid leukemia cell differentiation protein Mcl-1; test: Binding affinity to His-tagged biotinylated human MCL1 by surface plasmon resonance method
OPM-2 [24] = test: Induction of apoptosis in wild type human OPM2 cells assessed as cleaved caspase-3 at 50 nM after 24 hrs in presence of 1% FBS by immunoblot analysis (reference value: 95%); format: functional
[25] = target: T1, Protein cereblon/Induced myeloid leukemia cell differentiation protein Mcl-1 (Homo sapiens); test: Protac activity at Cereblon/MCL1 in human OPM2 cell lysate assessed as induction of MCL1 polyubiquitination incubated for 3 hrs by SDS-PAGE/immunoblot analysis; format: subcellular
Outline: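 In vitro ubiquitinylation reactions; the target (MCL1 or BRD4) was then immunoprecipitated and the immunoprecipitate immunoblotted for ubiquitin.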

[26] = target: T1, Protein cereblon/Induced myeloid leukemia cell differentiation protein Mcl-1 (Homo sapiens); test: Protac activity at Cereblon/MCL1 long isoform in human OPM2 cells assessed as MCL1 long isoform level at 300 nM pre-incubated for 72 hrs followed by cycloheximide addition and measured after 30 mins by immunoblot analysis (reference value: 98%); format: cell-based; outline: as §2
OPM-2 [27] = test: Induction of apoptosis in wild type human OPM2 cells assessed as cleaved caspase-3 at 250 nM after 24 hrs in presence of 1% FBS by immunoblot analysis (reference value: 92%); format: functional

T2 sequence (Q07820 whole entry, canonical isoform): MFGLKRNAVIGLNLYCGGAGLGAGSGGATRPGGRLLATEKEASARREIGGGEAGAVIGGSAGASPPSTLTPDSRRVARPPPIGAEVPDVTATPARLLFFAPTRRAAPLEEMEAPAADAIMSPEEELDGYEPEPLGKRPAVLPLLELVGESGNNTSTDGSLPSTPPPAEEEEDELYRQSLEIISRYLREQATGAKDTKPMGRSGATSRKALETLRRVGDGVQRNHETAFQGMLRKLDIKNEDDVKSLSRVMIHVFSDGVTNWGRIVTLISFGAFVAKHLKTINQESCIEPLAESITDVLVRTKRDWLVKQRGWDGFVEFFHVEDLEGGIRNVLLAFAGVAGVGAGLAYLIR
T1 sequence (Q07820 whole entry, looked up, canonical isoform): as the sequence (Q07820 whole entry, canonical isoform) above
T1 sequence (Q96SW2 whole entry, looked up, canonical isoform): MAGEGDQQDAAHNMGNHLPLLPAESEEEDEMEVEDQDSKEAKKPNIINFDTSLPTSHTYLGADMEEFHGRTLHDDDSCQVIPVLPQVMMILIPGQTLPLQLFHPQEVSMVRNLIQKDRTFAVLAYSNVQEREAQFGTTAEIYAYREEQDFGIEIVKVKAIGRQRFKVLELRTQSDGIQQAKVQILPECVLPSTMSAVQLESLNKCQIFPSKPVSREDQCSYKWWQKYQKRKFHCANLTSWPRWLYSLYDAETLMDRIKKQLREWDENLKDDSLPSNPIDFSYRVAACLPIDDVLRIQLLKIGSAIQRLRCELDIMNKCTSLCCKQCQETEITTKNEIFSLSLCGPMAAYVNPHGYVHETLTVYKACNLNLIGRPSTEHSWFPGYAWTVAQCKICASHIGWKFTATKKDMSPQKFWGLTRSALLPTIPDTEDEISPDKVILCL

Activity [1]: 100%
Activity [2]: 66%
Activity [3]: inactive
Activity [4]: 58%
Activity [5]: 90%
Activity [6]: 97%
Activity [7]: 96%
Activity [8]: 2%
Activity [9]: 59%
Activity [10]: 63%
Activity [11]: 58%
Activity [12]: 77%
Activity [13]: 47%
Activity [14]: 50%
Activity [15]: 24%
Activity [16]: 69%
Activity [17]: 73%
Activity [18]: 49%
Activity [19]: 8%
Activity [20]: 78%
Activity [21]: 22%
Activity [22]: 100%
Kd [23]: 30 nM
Activity [25]: Active
Activity [26]: 88%
Compound: Cc1nn(C)c(COc2ccc(N3CCN(S(=O)(=O)N(C)C)CC3)cc2)c1-c1cccc2c(CCCOc3cccc4ccccc34)c(C(=O)O)n(CCN3CCN(C(=O)COc4cccc5c4C(=O)N(C4CCC(=O)NC4=O)C5=O)CC3)c12 (configuration not stated)
Activity (OPM-2 [24]): 85%
Activity (OPM-2 [27]): 197%

Reference: ChEMBL document CHEMBL4396889, “From Inhibition to Degradation: Targeting the Antiapoptotic Protein Myeloid Cell Leukemia 1 (MCL1)” (J Med Chem, 2019)
